# Measured values from different studies.
# Each line is one published result; the experiments were not run side by side.
# Target: Mitogen-activated protein kinase kinase kinase 9 (MAP3K9, Homo sapiens, UniProt P80192)
Structure (SMILES),read-out,action,technique,concentration,quantity,result
COc1ccc2oc(-c3ccc4nc(N)oc4c3)c/c(=N\c3ccccc3NC(=O)CCN)c2c1,binding,,,1 µM,remaining binding,83%
C#Cc1cnc(Nc2ccnc(CO)c2)nc1Nc1ccccc1S(C)(=O)=NC#N (stereo not drawn),cell-free assay,,,1 µM,remaining signal,26%
CN1CCN(C(=O)c2ccc(NC(=O)Nc3ccc(N(C)c4ccnc(Nc5ccc(CS(C)(=O)=O)cc5)n4)cc3)cc2)CC1,binding,,,1 µM,remaining binding,86%
C#Cc1cc(-c2cc(Nc3nc(N[C@@H](C)c4ccc(F)cn4)ncc3Cl)n[nH]2)ccc1C=O,enzyme activity,inhibitor,,0.2 µM,inhibition,59.8%
N#Cc1ccc(NC(=O)Nc2ccccc2)cc1,cell-free assay,,competition with immobilised ligand,25 µM,remaining binding,100%
CO[C@@H]1[C@H](N(C)C(=O)c2ccccc2)C[C@H]2O[C@]1(C)n1c3ccccc3c3c4c(c5c6ccccc6n2c5c31)C(=O)NC4,enzyme activity,inhibitor,,1 µM,inhibition,90%
CCCCC(=O)Nc1ccc(-c2ccc3ncn(CCC)c(=O)c3c2)cn1,binding,,competition with immobilised ligand,0.5 µM,remaining binding,83%
C=CC(=O)N1CCC[C@@H](n2nc(-c3ccc(Oc4ccccc4)cc3)c3c(N)ncnc32)C1,enzyme activity,inhibitor,,1 µM,inhibition,4%
Cc1ccc(NC(=O)c2ccnc(C(F)(F)F)c2)cc1-c1cc(OCCO)nc(N2CCOCC2)c1,binding,,,1 µM,remaining binding,100%
